The text below walks through data of ChEMBL document CHEMBL1143382, “Discovery of chiral cyclopropyl dihydro-alkylthio-benzyl-oxopyrimidine (S-DABO) derivatives as potent HIV-1 reverse transcriptase inhibitors with high activity against clinically relevant mutants” (J Med Chem, 2009).

Each structure is given as a SMILES string.

Data set [1] relates to Human immunodeficiency virus 1. In words: Antiviral activity against wild type HIV1 NL4-3 infected in human MT4 cells after 5 days by MTT assay. The following applies: Human immunodeficiency virus 1, NL4-3, MT4, 120 h. The class given is functional, organism-based. For orientation: Tetrazolium dyes change colour on reduction, which living cells bring about.
Data set [2] concerns Human immunodeficiency virus type 1 reverse transcriptase (Human immunodeficiency virus 1), Q72547 [K103N].
Data set [3] relates to Human immunodeficiency virus type 1 reverse transcriptase (Human immunodeficiency virus 1), Q72547 [Y181I].
Data set [4] relates to Human immunodeficiency virus 1. In words: Antiviral activity against HIV1 reverse transcriptase Y188L mutant infected in human MT4 cells after 5 days by MTT assay. The class given is functional, organism-based. The note with it: Human immunodeficiency virus 1, MT4, 120 h. The method in brief:
(§1)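 MT-4 lymphoid cells infected with the HIV-1 strain carrying the indicated RT mutation in the presence of varying compound concentrations. Viable cells counted by tetrazolium (MTT) colorimetric read-out at day 5 post-infection. […] Mock-infected cells were used for cytotoxicity. Values are means of at least two experiments.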

In data set [5] the target is T1, Human immunodeficiency virus type 1 reverse transcriptase (Human immunodeficiency virus 1, UniProt Q72547, K103N). Description: Inhibition of HIV1 recombinant free reverse transcriptase K103N mutant expressed in Escherichia coli BL21.
Data set [6] relates to Human immunodeficiency virus 1. Description: Antiviral activity against HIV1 reverse transcriptase K103N mutant infected in human MT4 cells after 5 days by MTT assay. The note with it: Human immunodeficiency virus 1, MT4, 120 h. It is filed as functional, organism-based. The method in brief:
as §1

The target in data set [7] is Human immunodeficiency virus type 1 reverse transcriptase (Human immunodeficiency virus 1) (UniProt Q72547).
Data set [8] relates to Human immunodeficiency virus 1. In words: Antiviral activity against HIV1 reverse transcriptase Y181C mutant infected in human MT4 cells after 5 days by MTT assay. It is filed as functional, organism-based. The note with it: Human immunodeficiency virus 1, MT4, 120 h. The method in brief:
as §1

Data set [9] has as its target T2, Human immunodeficiency virus type 1 reverse transcriptase (Human immunodeficiency virus 1, UniProt Q72547). Description: Inhibition of wild type HIV1 reverse transcriptase-DNA-dNTP ternary complex.
Data set [10] deals with T2, Human immunodeficiency virus type 1 reverse transcriptase. Description: Inhibition of wild type HIV1 reverse transcriptase-DNA binary complex.
Data set [11] can be described thus: Cytotoxicity against human MT4 cells by MTT assay. The class given is cell-based.
The target in data set [12] is T1, Human immunodeficiency virus type 1 reverse transcriptase. In words: Inhibition of HIV1 recombinant reverse transcriptase K103N mutant-DNA-dNTP ternary complex expressed in Escherichia coli BL21.
Data set [13] has as its target T2, Human immunodeficiency virus type 1 reverse transcriptase. In words: Inhibition of wild type HIV1 free reverse transcriptase.
In data set [14] the target is T1, Human immunodeficiency virus type 1 reverse transcriptase. In words: Inhibition of HIV1 recombinant reverse transcriptase K103N mutant-DNA binary complex expressed in Escherichia coli BL21.
The target of data set [15] is Human immunodeficiency virus type 1 reverse transcriptase (Human immunodeficiency virus 1) (UniProt Q72547). In words: Binding affinity to HIV1 reverse transcriptase treated for 3 mins by surface plasmon resonance. (In general: SPR reads the build-up and loss of mass on a sensor chip optically.)

As a reminder, the EC50 is the concentration needed to bring the measured effect to its halfway point. A word on the Ki: it is a dissociation constant, usually derived from enzyme kinetics or from competition with a known ligand. The term CC50 denotes the concentration that lowers cell viability or growth by half. In the case of `COc1ccc([C@H]2C[C@@H]2CSc2nc([C@H](C)c3c(F)cccc3F)c(C)c(=O)[nH]2)cc1`, the EC50 amounted to 10 nM in data set [1], 700 nM in data set [4], 3710 nM in data set [6] and 2700 nM in data set [8]. The figures for the ID50 in [2], in [3] and in [7] were 400 nM, 900 nM and 40 nM, respectively. Also, the Ki was determined as 600 nM in data set [5]; 40 nM in data set [9]; 30 nM in data set [10]; 300 nM in data set [12]; 40 nM in [13]; 400 nM in data set [14]. The compound also had a half-maximal cytotoxic concentration (CC50) in data set [11] of more than 56200 nM.
With `COc1ccc(/C=C/CSc2nc(C(C)c3c(F)cccc3F)c(C)c(=O)[nH]2)cc1` (racemic), the Ka in [15] was 1 ×10⁴ /M/s.
Turning to `Cc1c([C@H](C)c2c(F)cccc2F)nc(SC/C=C/c2ccccc2)[nH]c1=O`, the ID50 turned out to be 470 nM in data set [2], 2990 nM in [3] and 10 nM in [7].
Consider `O=C1Nc2ccc(Cl)cc2[C@@](C#CC2CC2)(C(F)(F)F)O1` [EFAVIRENZ], for which the EC50 in data set [4] was 3 nM; in data set [8], 8 nM. Further, the CC50 in [11] was more than 320 nM.
Consider `COc1ccc(/C=C/CSc2nc([C@@H](C)c3c(F)cccc3F)c(C)c(=O)[nH]2)cc1`, for which the results for the ID50 in [2], in data set [3] and in data set [7] were 7010 nM, 27800 nM and 600 nM, respectively.
In turn, `Cc1cc(C#N)cc(C)c1Oc1nc(Nc2ccc(C#N)cc2)nc(N)c1Br` yielded a Ka in data set [15] of 0.8 ×10⁴ /M/s.
Consider `COc1ccc(C2CC2CSc2nc(C(C)c3c(F)cccc3F)c(C)c(=O)[nH]2)cc1` (racemic), for which the EC50 amounted to 0.6 nM in data set [1], 45 nM in data set [4], 520 nM in [6] and 160 nM in [8]. In addition, the ID50 turned out to be 3000 nM in [2], 6000 nM in [3] and 40 nM in data set [7]. This compound also displayed a CC50 in data set [11] of 37300 nM.
Regarding `Cc1ccnc2c1NC(=O)c1cccnc1N2C1CC1` [NEVIRAPINE], the EC50 in data set [4] and in data set [8] was more than 7500 nM each time. Moreover, the CC50 in data set [11] is more than 7500 nM.
For the compound `COc1ccc([C@@H]2C[C@H]2CSc2nc([C@@H](C)c3c(F)cccc3F)c(C)c(=O)[nH]2)cc1`, the EC50 in [1] worked out at 4.9 nM; in data set [4], 190 nM; in data set [6] it was 2550 nM; in data set [8] it was 520 nM. Besides, the ID50 was found to be 600 nM in [2], 6000 nM in data set [3] and 300 nM in [7]. This compound yielded a CC50 in data set [11] of 47200 nM.
On to `COc1ccc([C@H]2C[C@@H]2CSc2nc([C@@H](C)c3c(F)cccc3F)c(C)c(=O)[nH]2)cc1`, for which the EC50 was determined as 90 nM in [1], 1080 nM in [4], 5510 nM in data set [6] and 7240 nM in data set [8]. Further, the ID50 is 830 nM in data set [2], 2300 nM in [3] and 120 nM in data set [7]. Besides, in [11], the CC50 is more than 56200 nM.
For `COc1ccc([C@@H]2C[C@H]2CSc2nc([C@H](C)c3c(F)cccc3F)c(C)c(=O)[nH]2)cc1`, the EC50 in [1] is 0.07 nM; in data set [4], 1.5 nM; in data set [6], 36 nM; in data set [8], 13 nM. Besides, the ID50 in [2] is 40 nM; in data set [3] it was 800 nM; in [7], 20 nM. Besides, the inhibition constant Ki in data set [5] turned out to be 65 nM; in data set [9], 9 nM; in [10], 8 nM; in data set [12] it was 30 nM; in data set [13], 10 nM; in data set [14] it was 40 nM. Moreover, the Ka in [15] turned out to be 1 ×10⁴ /M/s. In addition, the CC50 in [11] worked out at 14600 nM.
